# Laboratory results reported in ChEMBL document CHEMBL1154198, “Chemical genetics of Plasmodium falciparum” (Nature, 2010).
# How the values were obtained:
# [1] = ST_JUDE: Cytotoxicity using luciferase to measure ATP as an indicator of the viability of human epithelial embryonic kidney cells (HEK293); format: toxicity, cell-based
# Plasmodium falciparum [2] = test: ST_JUDE: Cytotoxicity against Plasmodium falciparum K1; format: functional, organism-based
# In short: (§1)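 Asexual P. falciparum grown in human erythrocytes, exposed to compounds for 72 h, and growth read as the DNA quantity in treated versus control cultures. Dose-response run at 12 concentrations from 10 μM to 5 nM.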
# Leishmania major = test: ST_JUDE: Cytotoxicity using Alamar Blue to measure viability of Leishmania major; format: functional, organism-based
# In short: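 L. major promastigotes; drug susceptibility read with Alamar Blue.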
# Plasmodium falciparum [3] = test: ST_JUDE: Cytotoxicity against Plasmodium falciparum V1/S; format: functional, organism-based
# [4] = ST_JUDE: Cytotoxicity using luciferase to measure ATP as an indicator of the viability of human epithelial hepatocellular carcinoma cells (HepG2); format: toxicity, cell-based
# Trypanosoma brucei = test: ST_JUDE: Cytotoxicity using luciferase to measure ATP as an indicator of the viability of Trypanosoma brucei; format: functional, organism-based
# Plasmodium falciparum [5] = test: ST_JUDE: Plasmodium falciparum 3D7 EC50 (uM) as measured by SYBR green dye; format: functional, organism-based
# Plasmodium falciparum [6] = test: ST_JUDE: Cytotoxicity against Plasmodium falciparum 3D7; format: functional, organism-based; in short: as §1
# Plasmodium falciparum [7] = test: ST_JUDE: Cytotoxicity against Plasmodium falciparum Dd2; format: functional, organism-based
# Plasmodium falciparum [8] = test: ST_JUDE: Cytotoxicity against Plasmodium falciparum SB-A6; format: functional, organism-based
# Plasmodium falciparum [9] = test: ST_JUDE: Plasmodium falciparum K1 EC50 (uM) as measured by SYBR green dye; format: functional, organism-based
# Plasmodium falciparum [10] = test: ST_JUDE: Cytotoxicity against Plasmodium falciparum D10 transfected with yeast DHOD; format: functional, organism-based
# [11] = ST_JUDE: Cytotoxicity using luciferase to measure ATP as an indicator of the viability of human Burkitt''s lymphoma lymphoblast cells (Raji); format: toxicity, cell-based
# Toxoplasma gondii = test: ST_JUDE: Growth inhibition of to Toxoplasma gondii, in human U-2OS cells, as measured by luciferase.; format: functional, organism-based; settings: RH, U2OS
# In short: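 T. gondii parasites engineered to express luciferase; drug sensitivity read by luminescence.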
# Plasmodium falciparum [12] = test: ST_JUDE: Cytotoxicity against Plasmodium falciparum W2; format: functional, organism-based
# [13] = ST_JUDE: Cytotoxicity using luciferase to measure ATP as an indicator of the viability of human foreskin fibroblast cells (BJ); format: toxicity, cell-based
SMILES,EC50 [1],EC50 (Plasmodium falciparum [2]),EC50 (Leishmania major),EC50 (Plasmodium falciparum [3]),EC50 [4],EC50 (Trypanosoma brucei),EC50 (Plasmodium falciparum [5]),EC50 (Plasmodium falciparum [6]),EC50 (Plasmodium falciparum [7]),EC50 (Plasmodium falciparum [8]),EC50 (Plasmodium falciparum [9]),EC50 (Plasmodium falciparum [10]),EC50 [11],EC50 (Toxoplasma gondii),EC50 (Plasmodium falciparum [12]),EC50 [13]
CN1C(=O)/C(=C\c2ccccc2Cl)Sc2ccc(C(=O)NC3CCN(Cc4ccccc4)CC3)cc21,> 42500 nM,2910 nM,> 18200 nM,3970 nM,17900 nM,3470 nM,276 nM,1740 nM,1150 nM,717 nM,254 nM,1090 nM,> 42500 nM,> 23300 nM,> 10900 nM,> 42500 nM
CCOc1ccc(Nc2nc(NCc3ccccc3)c3ccccc3n2)cc1,8670 nM,1440 nM,8.8 nM,1070 nM,4770 nM,5620 nM,1150 nM,1140 nM,651 nM,305 nM,1540 nM,1070 nM,8220 nM,> 21700 nM,> 10200 nM,8410 nM
CC(C)(C)c1ccc(S(=O)(=O)NC2=C/C(=N\c3ccc(O)cc3)C(=O)c3ccccc32)cc1,7990 nM,326 nM,> 14000 nM,687 nM,2180 nM,669 nM,1080 nM,600 nM,1030 nM,304 nM,579 nM,244 nM,4070 nM,> 18000 nM,385 nM,4620 nM
CC(C)c1ccc(S(=O)(=O)NC2=C/C(=N\c3ccc(O)cc3)C(=O)c3ccccc32)cc1,5470 nM,425 nM,> 14900 nM,836 nM,2220 nM,750 nM,346 nM,547 nM,946 nM,290 nM,125 nM,288 nM,3020 nM,> 19000 nM,823 nM,3580 nM
Cc1cccc(CN2CCC(CNC(=S)Nc3ccc4nc(N5CCN(C)CC5)cc(C)c4c3)CC2)c1,13600 nM,995 nM,> 18100 nM,1990 nM,6040 nM,4800 nM,395 nM,1140 nM,506 nM,708 nM,1250 nM,1050 nM,22600 nM,> 23200 nM,2230 nM,9560 nM
Cn1c(=O)c2c(-c3ccc(C(C)(C)C)cc3)n(-c3cc(Cl)ccc3O)cc2n(C)c1=O,> 39500 nM,> 10200 nM,> 16900 nM,988 nM,> 39500 nM,6750 nM,1140 nM,> 10200 nM,1270 nM,976 nM,1220 nM,982 nM,> 39500 nM,> 21700 nM,780 nM,> 39500 nM
C=CCn1c(=N)n(CC(O)c2ccc(Cl)c(Cl)c2)c2ccccc21 (stereo not drawn),39200 nM,602 nM,> 19100 nM,788 nM,16400 nM,8340 nM,334 nM,1080 nM,434 nM,2530 nM,181 nM,2630 nM,26400 nM,> 24500 nM,512 nM,> 44700 nM
CCOc1ccc(/C=C2\Oc3c(ccc(O)c3CN3CCCCC3)C2=O)cc1,> 47100 nM,500 nM,> 20200 nM,1180 nM,> 47100 nM,> 45200 nM,1290 nM,1770 nM,2140 nM,3390 nM,467 nM,1850 nM,> 47100 nM,> 25800 nM,1150 nM,> 47100 nM
Cc1c2[nH]c3ccccc3c2c2c([n+]1C)CC(C)(C)CC2,> 55500 nM,3520 nM,480 nM,3330 nM,> 55500 nM,13600 nM,896 nM,3190 nM,921 nM,1040 nM,1400 nM,1350 nM,> 55500 nM,> 30400 nM,154 nM,> 55500 nM
CCCO/C(O)=C1\C(C)=NC2=C(C(=O)CC(c3ccc(OC)c(OC)c3)C2)C1c1ccccc1OC (stereo not drawn),> 47000 nM,328 nM,> 20100 nM,392 nM,> 47000 nM,10400 nM,276 nM,385 nM,416 nM,288 nM,125 nM,414 nM,> 47000 nM,16100 nM,290 nM,> 47000 nM
Cc1ccc(C)c(N2CCN(Cc3cc(Br)ccc3O)CC2)c1,> 35600 nM,206 nM,> 15300 nM,297 nM,> 35600 nM,28300 nM,395 nM,532 nM,427 nM,716 nM,178 nM,579 nM,> 35600 nM,> 19500 nM,571 nM,> 35600 nM
Cc1ccc(NC(=O)c2c(I)cnn2C)cc1[N+](=O)[O-],> 45700 nM,> 11700 nM,> 19600 nM,3730 nM,> 45700 nM,> 43900 nM,705 nM,769 nM,822 nM,> 11700 nM,1050 nM,> 11700 nM,> 45700 nM,> 25100 nM,583 nM,> 45700 nM
CC(C)CN1C(=O)c2ccccc2C(C(=O)Nc2ccc(F)cc2F)C1c1cccs1 (stereo not drawn),> 43300 nM,> 11100 nM,> 18500 nM,942 nM,> 43300 nM,8860 nM,326 nM,647 nM,808 nM,970 nM,399 nM,687 nM,> 43300 nM,> 23700 nM,738 nM,> 43300 nM
